Source: PubChem BioAssay
Calls of active or inactive are those of the source.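 Rule for the calls, unless noted: active = mean duplicate potentiation above the buffer control mean plus 5 SD of buffer wells; inactive = the rest.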

What was measured:
[1] = nonspecific flux increase, KCNQ1-free cells – parental CHO cells, counter-screen for KCNQ1 potentiator project (AID 493006;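 active = duplicate-averaged activation above buffer control mean plus 5 SD of those controls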;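 for activation: fluorescence ratio of max minus min over baseline after K+ and Tl+ depolarization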); details: parental CHO-K1 cells, FluxOR thallium flux, at 10 µM; stronger effect = higher value
How it was run: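 Assay system: parental CHO-K1 cells lacking KCNQ1, loaded with FluxOR thallium dye; timing: dye 90 min RT, compound 20 min RT; signal: kinetic thallium-flux fluorescence; repeats: duplicate wells per compound, percent values averaged; benchmarks: buffer and R-L3 controls; reagent: Potassium/thallium depolarization pulse; read-out: fluorescence change ratio scaled 0% buffer, 100% R-L3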

[2] = target: Potassium voltage-gated channel subfamily KQT member 1 (Homo sapiens) (UniProt P51787); assay: enhancement of KCNQ1 channel thallium flux – FluxOR thallium flux, CHO cells, duplicates, confirmation (AID 493007;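 active = potentiation averaged over duplicate wells exceeding buffer-only control mean by more than 3 SD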;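 for outcome: cells depolarized by a potassium plus thallium sulfate stimulus after compound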); details: KCNQ1 cell line, FluxOR thallium flux fluorescence, at 10 µM; stronger effect = higher value, % of reference activator effect, buffer zero
Potassium voltage-gated channel subfamily KQT member 1 (Homo sapiens), sequence (P51787 whole entry, looked up): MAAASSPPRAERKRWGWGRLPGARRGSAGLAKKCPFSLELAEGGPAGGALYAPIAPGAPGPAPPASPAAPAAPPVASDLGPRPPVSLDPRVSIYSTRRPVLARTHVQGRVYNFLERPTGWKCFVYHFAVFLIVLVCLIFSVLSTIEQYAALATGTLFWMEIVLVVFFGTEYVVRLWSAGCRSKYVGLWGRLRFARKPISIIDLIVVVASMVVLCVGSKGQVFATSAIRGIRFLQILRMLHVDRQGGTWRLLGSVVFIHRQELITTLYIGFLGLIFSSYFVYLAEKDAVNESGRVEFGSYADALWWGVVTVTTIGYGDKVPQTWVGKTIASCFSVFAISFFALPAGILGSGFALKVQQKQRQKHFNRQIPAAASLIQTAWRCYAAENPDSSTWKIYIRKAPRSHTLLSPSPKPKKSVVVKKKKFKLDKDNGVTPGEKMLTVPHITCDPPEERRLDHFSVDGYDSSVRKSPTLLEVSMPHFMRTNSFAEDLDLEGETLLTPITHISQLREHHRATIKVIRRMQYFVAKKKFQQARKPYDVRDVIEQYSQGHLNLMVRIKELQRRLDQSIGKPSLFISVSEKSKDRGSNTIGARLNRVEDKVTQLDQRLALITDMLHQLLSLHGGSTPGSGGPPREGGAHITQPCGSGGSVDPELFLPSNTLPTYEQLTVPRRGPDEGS
How it was run: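 material = CHO cells stably expressing the KCNQ1 potassium channel | repeats = duplicate wells per compound | measure = percent activation between buffer and R-L3 responses | signal = FluxOR thallium-flux fluorescence, kinetic read | schedule = FluxOR dye loading 90 min, compound exposure 20 min, room temperature | control set = buffer and R-L3 controls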

[3] = target: Potassium voltage-gated channel subfamily KQT member 2 (Rattus norvegicus) (UniProt O88943); assay: KCNQ2 thallium flux enhancement – KCNQ2-CHO-K1 cells, selectivity assay for KCNQ1 potentiator project (AID 493009); details: FluxOR thallium flux fluorescence, at 10 µM; stronger effect = higher value, scaled: buffer 0, activator control 100;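 note: assay conditions were tuned for KCNQ1 rather than KCNQ2 modulators; signal is max minus min fluorescence divided by baseline after thallium stimulus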
Potassium voltage-gated channel subfamily KQT member 2 (Rattus norvegicus), sequence (O88943 whole entry, looked up): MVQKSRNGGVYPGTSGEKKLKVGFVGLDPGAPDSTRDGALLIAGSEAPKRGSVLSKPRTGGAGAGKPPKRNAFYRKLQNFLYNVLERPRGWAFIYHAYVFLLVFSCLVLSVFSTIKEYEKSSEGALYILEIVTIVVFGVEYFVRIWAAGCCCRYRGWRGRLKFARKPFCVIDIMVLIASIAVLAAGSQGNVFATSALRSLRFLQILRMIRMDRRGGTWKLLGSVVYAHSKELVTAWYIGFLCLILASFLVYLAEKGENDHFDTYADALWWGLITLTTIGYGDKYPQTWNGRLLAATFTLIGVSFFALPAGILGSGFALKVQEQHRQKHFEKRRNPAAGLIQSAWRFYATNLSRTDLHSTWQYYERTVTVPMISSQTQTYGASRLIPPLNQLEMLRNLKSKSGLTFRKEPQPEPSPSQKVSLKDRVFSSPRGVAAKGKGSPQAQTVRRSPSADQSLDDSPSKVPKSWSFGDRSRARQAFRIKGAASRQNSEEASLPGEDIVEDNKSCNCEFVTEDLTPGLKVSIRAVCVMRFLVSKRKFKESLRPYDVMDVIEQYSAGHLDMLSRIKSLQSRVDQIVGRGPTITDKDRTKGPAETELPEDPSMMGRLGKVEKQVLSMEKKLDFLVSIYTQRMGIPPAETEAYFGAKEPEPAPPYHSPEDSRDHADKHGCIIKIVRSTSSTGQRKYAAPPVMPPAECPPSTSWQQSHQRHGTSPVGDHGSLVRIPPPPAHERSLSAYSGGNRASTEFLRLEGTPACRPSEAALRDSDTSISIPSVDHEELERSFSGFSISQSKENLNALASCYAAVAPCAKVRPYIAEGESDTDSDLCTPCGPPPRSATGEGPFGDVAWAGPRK

[4] = target: Potassium voltage-gated channel subfamily KQT member 1 (Homo sapiens) (UniProt P51787); assay: KCNQ1 activators by electrophysiology – IonWorks patch clamp, KCNQ1-CHO cells, orthogonal assay for KCNQ1 potentiator project, confirmation (AID 493184;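 active = current rise at least 3 SD above the untreated control mean in each of two repeat wells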;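 for current potentiation: percent change of the same well's current before compound addition so 0% = no change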); details: automated patch clamp current, at 10 µM; stronger effect = higher value
How it was run: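 Assay system – CHO cells carrying KCNQ1 · Medium – pH 7.4 external bath · Probe or stimulus – depolarizing pulse to +40 mV from -90 mV · Compound dosing – one dose, 10 µM final · Measured by – automated perforated-patch electrophysiology · Measure – % potentiation of steady-state current relative to pre-compound · Repeats – two replicates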

SMILES | outcome [1] | outcome [2] | outcome [3] | outcome [4] | activation [1] | potentiation [2] | potentiation [3] | current potentiation [4]
Cc1ccc(C2c3c(-c4ccccc4O)n[nH]c3C(=O)N2Cc2ccncc2)cc1 (stereo not drawn) | inactive | inactive | inactive | inactive |  |  |  | 
CC1=CC(=O)C=C(C)C1=NOS(=O)(=O)c1ccccc1 | inactive | inactive | inactive | inactive |  |  |  | 
S=c1[nH]nc(-c2ccc(Cl)cc2Cl)n1-c1ccc(Cl)cc1 |  |  |  | inactive | 154% (active) | 43% (active) | 167% (active) | 
O=C(NC(=S)Nc1ccccc1F)c1ccc(Br)o1 |  |  |  | inactive | 230% (active) | 55.5% (active) | 261% (active) | 
COCCCn1c(=S)[nH]c2sc3c(c2c1=O)CCCS3 |  |  | inactive | inactive | 147% (active) | 30.5% (active) |  | 
COc1cccc(CNC(=O)C2CCN(S(=O)(=O)c3ccc(-n4cnnn4)cc3)CC2)c1 | inactive | inactive | inactive | inactive |  |  |  | 
CCCc1ccc2oc(C(=O)N(C)CCn3ccnc3C)c(C)c2c1 | inactive | inactive | inactive | inactive |  |  |  | 
Cc1nc2ccccn2c1C(=O)N/N=C/c1ccccc1 | inactive | inactive | inactive | inactive |  |  |  | 
CC(C)(C)NC(=O)C(=O)NNC(=O)COc1ccc(Br)cc1 |  |  |  | inactive | 227% (active) | 53% (active) | 215% (active) | 
Cn1cc(-c2nnnn2-c2ccccc2)c(=O)c2ccccc21 | inactive | inactive | inactive | inactive |  |  |  | 
CCc1cccc(C)c1NC(=O)c1ccc2nc(N3CCOCC3)sc2c1 | inactive | inactive | inactive | inactive |  |  |  | 
CCN(c1ccccc1)S(=O)(=O)c1ccc(OC)c(OC)c1 |  |  |  | inactive | 167% (active) | 150% (active) | 162% (active) | 
Cc1cccc(NC(=O)CSc2ccc3nnc(-c4cccnc4)n3n2)c1 | inactive | inactive | inactive | inactive |  |  |  | 
Cc1cc(NS(=O)(=O)c2ccc(NC(=O)C(C)Oc3ccccc3Cl)cc2)no1 (stereo not drawn) | inactive | inactive | inactive | inactive |  |  |  | 
CCOC(=O)c1sc2nc(Cc3ccc(Cl)cc3)[nH]c(=S)c2c1C |  |  |  | inactive | 302% (active) | 144% (active) | 362% (active) | 
FC(F)(F)c1cnc2c(c1)[nH]c(=S)n2-c1ccc(Cl)cc1 |  |  |  | inactive | 142% (active) | 27% (active) | 178% (active) | 

SMILES | outcome [1] | outcome [2] | outcome [3] | outcome [4] | activation [1] | potentiation [2] | potentiation [3] | current potentiation [4]
O=C1Nc2cc(C(=O)NCCCN3CCOCC3)ccc2S/C1=C/c1cccc(Cl)c1 | inactive | inactive | inactive | inactive |  |  |  | 
Cc1cccc(N=Cc2cc(Br)cc(Cl)c2O)c1 |  |  | inactive | inactive | 188% (active) | 27% (active) |  | 
Cc1c(-c2ccccc2)sc2nc[nH]c(=S)c12 |  |  |  | inactive | 307% (active) | 130% (active) | 304% (active) | 
COC(=O)CCCC[C@@H]1SC[C@@H](NC(=O)OC)[C@@H]1NC(=O)OC | inactive | inactive | inactive | inactive |  |  |  | 
CCn1nc(C)c(NC(=O)c2cnn3c(C(F)F)cc(-c4ccccc4)nc23)c1C | inactive | inactive | inactive | inactive |  |  |  | 
Cc1ccc(S(=O)(=O)N2CCCC(C(=O)Nc3ccc(C(=O)O)cc3)C2)cc1Cl (stereo not drawn) | inactive | inactive | inactive | inactive |  |  |  | 
CNCc1ccccc1Sc1cccc2ccccc12 | inactive | inactive | inactive | inactive |  |  |  | 
O=C(CSc1ccc2ccccc2n1)Nc1ccc(N2CCOCC2)cc1 | inactive | inactive | inactive | inactive |  |  |  | 
CC1Cc2cc(/C=C3/SC(=S)NC3=O)ccc2O1 (stereo not drawn) | inactive | inactive | inactive |  |  |  |  | 24.4% (active)
CCCNC1=CC(=O)CC(C)(C)C1 | inactive | inactive | inactive | inactive |  |  |  | 
COc1ccc(-c2csc(NC(=O)C3CCCCN3S(=O)(=O)c3ccccc3)n2)cc1 (stereo not drawn) | inactive |  | inactive |  |  | 93.5% (active) |  | 122% (active)
O=S(=O)(NC(=S)NC1CCCCC1)c1ccc(Cl)cc1 |  |  |  | inactive | 191% (active) | 56.5% (active) | 199% (active) | 
CCN(CC)C(=O)c1[nH]cnc1C(=O)NCC(=O)OC(C)(C)C | inactive | inactive | inactive | inactive |  |  |  | 
CCOC(=O)Cn1c(=S)[nH]c2c(oc3ccc(Cl)cc32)c1=O |  |  |  | inactive | 226% (active) | 36% (active) | 218% (active) | 
CC(C)Cc1ccc(C(C)C(=O)Nc2ccc(O)cc2)cc1 (stereo not drawn) | inactive | inactive | inactive | inactive |  |  |  | 
CCn1ncc(CN2CCC(C(=O)Nc3cccc(-c4cccc(F)c4)c3)CC2)c1C | inactive | inactive | inactive | inactive |  |  |  | 
